From ChEMBL document CHEMBL4513216, “Probing the Open Global Health Chemical Diversity Library for Multistage-Active Starting Points for Next-Generation Antimalarials” (ACS Infect Dis, 2020)

Experiment: Toxicity liver stage against HepG2, at 10uM
Type: cell-based
Parameters: test concentration 10 uM, cell line HepG2-A16-CD81EGFP
Conditions: human, HepG2-A16-CD81EGFP cells; read-out: INHIBITION
Procedure, shortened: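 Uninfected HepG2-A16-CD81EGFP cells, 3 × 10^3 per well, 1536-well, plated on prespotted compound at 10 μM final, parasite-free screening media added to match infected plates; puromycin 10 μM positive, DMSO 0.5% negative; run in parallel with 48 h PbLuc assay at 37 °C, 5% CO2; viability by CellTiter-Glo luminescence, normalized to controls.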

Q: Which cytotoxicity at 10 µM does the source give for CCCc1nc(CN(CC)C(=O)c2ccc(S(C)(=O)=O)cc2)no1 here?
A: -5.03%

Q: With O=C1COC2(CCN(Cc3ccncc3)CC2)CN1 as the molecule, how does the cytotoxicity at 10 µM read?
A: -1.81%

Q: Which cytotoxicity at 10 µM does the source give for CN(c1ccc(C(=O)NCCCN2CCCC2)c(Cl)c1)S(C)(=O)=O here?
A: -10%

Q: Which cytotoxicity at 10 µM does the source give for COC1CCCN(C(=O)Nc2nc(C)n(C)n2)C1 (centres undefined) here?
A: 16.3%

Q: With O=C(NC[C@]1(O)CN(Cc2ccc(F)cc2)C[C@H]1O)c1ccccn1 as the molecule, how does the cytotoxicity at 10 µM read?
A: -7.8%

Q: With Cc1nc(CN2CCC(CNC(=O)C3(C)CCCC3)CC2)oc1C as the molecule, how does the cytotoxicity at 10 µM read?
A: 7.66%

Q: With CCN(Cc1nc(COC)no1)C[C@]1(O)CCCN2CCCC[C@@H]21 as the molecule, how does the cytotoxicity at 10 µM read?
A: -0.124%

Q: With COc1ccc(COCC(O)CNC(=O)Cc2ccc(C)cc2)cc1 (centres undefined) as the molecule, how does the cytotoxicity at 10 µM read?
A: -5.62%

Q: For O=C(CCn1cccn1)N1CCC(c2nnc(-c3ccccn3)o2)CC1, which cytotoxicity at 10 µM is on record?
A: 0.125%

Q: With COc1ncccc1CN1C[C@H]2CCN(C(C)C)C[C@H]2C1 as the molecule, how does the cytotoxicity at 10 µM read?
A: 2%

Q: With Cc1ccccc1CN(C)Cc1nc2c(cnn2C)c(=O)[nH]1 as the molecule, how does the cytotoxicity at 10 µM read?
A: 2.51%

Q: With O=C(c1sccc1C1CC1)N1CCN(CC(F)(F)F)CC1 as the molecule, how does the cytotoxicity at 10 µM read?
A: -1.58%

Q: With CCOCCn1nc(C2CCNCC2)n(Cc2ccccc2)c1=O as the molecule, how does the cytotoxicity at 10 µM read?
A: 4.08%

Q: For CCC(Nc1ncccn1)c1cccnc1 (centres undefined), which cytotoxicity at 10 µM is on record?
A: 5.84%

Q: Which cytotoxicity at 10 µM does the source give for COc1ccc(OC)c(C(=O)N(C)Cc2ncc(C)c(OC)c2C)c1 here?
A: -4.3%

Q: Which cytotoxicity at 10 µM does the source give for O=C(CCc1nc2ccccc2[nH]1)Nc1ccc2c(c1)OCC(=O)N2 here?
A: 17.9%

Q: With COCC1CN(C(=O)c2ccnnc2)Cc2ncnn2C1 (centres undefined) as the molecule, how does the cytotoxicity at 10 µM read?
A: -4.24%

Q: For COCC(c1cccc(C(F)(F)F)c1)N(C)C(=O)c1cc(C)n[nH]1 (centres undefined), which cytotoxicity at 10 µM is on record?
A: -14.1%

Q: For CNC(=O)CS(=O)(=O)Cc1coc(-c2ccc(F)cc2)n1, which cytotoxicity at 10 µM is on record?
A: -9.44%

Q: For O=C(O)[C@@H]1CN(Cc2ccc3nsnc3c2)C[C@H]1c1cccnc1, which cytotoxicity at 10 µM is on record?
A: 4.46%

Q: Which cytotoxicity at 10 µM does the source give for COCCN(CC1CCCN(C2Cc3ccccc3C2)C1)C(=O)COC (centres undefined) here?
A: -5.98%

Q: With O=C1[C@H]2CN(Cc3ccoc3)C[C@@H]2CCN1Cc1cccnc1 as the molecule, how does the cytotoxicity at 10 µM read?
A: -71.5%

Q: Which cytotoxicity at 10 µM does the source give for CC(CO)NC(=O)Nc1ccc(Cl)cc1OCC(F)(F)F (centres undefined) here?
A: 5.32%

Q: For CN(C(=O)c1ccccn1)c1nc2c(s1)CCc1c-2cnn1C, which cytotoxicity at 10 µM is on record?
A: 11.7%

Q: Which cytotoxicity at 10 µM does the source give for CCC(=O)N1CCN(C(=O)Nc2ccccc2-c2cccs2)CC1 here?
A: -3.21%

Q: For CO[C@H]1CN(Cc2ccc(C)o2)[C@@H]2CCCO[C@H]12, which cytotoxicity at 10 µM is on record?
A: -144%

Q: With CN(Cc1cccs1)C(=O)Cn1cc(NC(=O)C(C)(C)C)cn1 as the molecule, how does the cytotoxicity at 10 µM read?
A: -3.52%

Q: For CC(=O)N1CCC2(CC1)CN(C(=O)c1ccc3c(c1)OCCO3)C2, which cytotoxicity at 10 µM is on record?
A: 9.15%

Q: With O=C(CCc1nc(Cl)n[nH]1)N1C[C@@H](CN2CCCCC2)[C@@H](CO)C1 as the molecule, how does the cytotoxicity at 10 µM read?
A: -0.104%

Q: For N#CCCn1cnc2c(F)cc(Br)cc2c1=O, which cytotoxicity at 10 µM is on record?
A: 0.997%

Q: With CC(=O)Nc1ccc(OCc2noc(C(=O)N3CCCCC3)n2)cc1 as the molecule, how does the cytotoxicity at 10 µM read?
A: -3.68%

Q: With Cc1ccccc1OCC(O)CN1CCC(c2ccn[nH]2)CC1 (centres undefined) as the molecule, how does the cytotoxicity at 10 µM read?
A: 0.531%

Q: Which cytotoxicity at 10 µM does the source give for CCC(C)NC(=O)CCNC(=O)Nc1ccc(-n2cncn2)c(F)c1 (centres undefined) here?
A: -0.22%

Q: With Cc1noc(C)c1CNC(=O)c1cn(CCC2CCCCN2)nn1 (centres undefined) as the molecule, how does the cytotoxicity at 10 µM read?
A: 0.872%

Q: Which cytotoxicity at 10 µM does the source give for COCCN1CCO[C@H]2CCN(C(=O)c3cccs3)CC[C@@H]21 here?
A: -0.234%

Q: Which cytotoxicity at 10 µM does the source give for CN1CCN([C@@H]2CCN(CC3CCOC3)[C@H]2Cc2cnn(C)c2)CC1 (some centres undefined) here?
A: 5.25%

Q: For Nc1nc2c(s1)C(c1c(F)cccc1Cl)CC(=O)N2 (centres undefined), which cytotoxicity at 10 µM is on record?
A: 4.21%

Q: Which cytotoxicity at 10 µM does the source give for Cc1n[nH]c(C)c1CCC(=O)N(C)Cc1cn[nH]c1-c1ccc(F)cc1 here?
A: 7.86%

Q: For c1ccc(O[C@@H]2CN(Cc3nccs3)[C@@H]3CCCO[C@@H]32)nc1, which cytotoxicity at 10 µM is on record?
A: -8.52%

Q: For CC(C)(C)CC(=O)N1CCCC2(CC(C(=O)Nc3ccccc3)=NO2)C1 (centres undefined), which cytotoxicity at 10 µM is on record?
A: -6.63%

Q: With Cc1ccc(C(=O)N2CCOc3nc(C)ccc32)c(F)c1 as the molecule, how does the cytotoxicity at 10 µM read?
A: -2.71%

Q: For Cc1ccc(C(C)NC(=O)N2CCCN(CC(F)F)CC2)s1 (centres undefined), which cytotoxicity at 10 µM is on record?
A: 3.44%

Q: Which cytotoxicity at 10 µM does the source give for O=C(NCCCn1cncn1)NCC(c1ccco1)N1CCCCC1 (centres undefined) here?
A: 0.987%

Q: Which cytotoxicity at 10 µM does the source give for CCC(NC(=O)c1nn(C)cc1C(=O)O)c1ccccc1 (centres undefined) here?
A: -7.41%

Q: With CCOc1cccc(C(=O)N2C[C@@H]3CC[C@H]2CN(C(=O)C2CCC2)C3)c1 as the molecule, how does the cytotoxicity at 10 µM read?
A: 5.73%

Q: Which cytotoxicity at 10 µM does the source give for Cc1c(CN2CCCC(O)C2)[nH]c2ccc(F)cc12 (centres undefined) here?
A: 9.35%

Q: With CC(C)n1c(=O)[nH]c2cn(-c3ccc(F)cc3)c(=O)n21 as the molecule, how does the cytotoxicity at 10 µM read?
A: -7.74%

Q: Which cytotoxicity at 10 µM does the source give for CCc1cc(C(=O)N2CCCC(c3cc(=O)nc4n3CCC4)C2)no1 (centres undefined) here?
A: -2.6%

Q: For CCc1nnc(CNC(=O)CCCN2CCCCC2)s1, which cytotoxicity at 10 µM is on record?
A: -15.4%

Q: Which cytotoxicity at 10 µM does the source give for CCN(CC(=O)NC)C(=O)c1csc(Cc2ccccc2)n1 here?
A: -5.66%

Q: With O=C(CNc1nc(C2CC2)ns1)N1CCc2sccc2C1 as the molecule, how does the cytotoxicity at 10 µM read?
A: 17.3%

Q: With Cn1ccnc1CN1CCCN(C(=O)C2(C#N)CCCCC2)CC1 as the molecule, how does the cytotoxicity at 10 µM read?
A: -2.84%

Q: With Cc1cc(=O)n(C)cc1NC(=O)Cc1ccc(C(F)(F)F)cc1 as the molecule, how does the cytotoxicity at 10 µM read?
A: -14%

Q: For CNc1cc(C)nc(N2C[C@@H](C(=O)O)[C@H](C3CC3)C2)n1, which cytotoxicity at 10 µM is on record?
A: -0.147%
